The values that follow come from ChEMBL document CHEMBL1154266, “Synthesis, conformational analysis, and biological evaluation of 19-nor-vitamin D3 analogues with A-ring modifications” (J Med Chem, 2009).

Values joined by “and” are separate entries in the source; they are usually repeats but may differ in a detail not shown here. Equal values may be shown once.

Data set [1] concerns MCF7. Description: Antiproliferative activity against human MCF7 cells at EC50 after 72 hrs by [3H]thymidine incorporation assay relative to 1-alpha,25-(OH)2D3. It is filed as functional. The procedure, abridged: (§1)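 MCF-7 breast cancer cells; proliferation read by [³H]thymidine incorporation. Inhibition was scored at 10^-6 M, and the concentration giving half-maximal response was derived. Values are mean ± SD, n = 3.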
(Uptake of a labelled nucleoside into DNA is a usual measure of proliferation.)

In data set [2] the target is T1, Vitamin D3 receptor (Sus scrofa) (UniProt A3RGC1).
T1 sequence (whole entry): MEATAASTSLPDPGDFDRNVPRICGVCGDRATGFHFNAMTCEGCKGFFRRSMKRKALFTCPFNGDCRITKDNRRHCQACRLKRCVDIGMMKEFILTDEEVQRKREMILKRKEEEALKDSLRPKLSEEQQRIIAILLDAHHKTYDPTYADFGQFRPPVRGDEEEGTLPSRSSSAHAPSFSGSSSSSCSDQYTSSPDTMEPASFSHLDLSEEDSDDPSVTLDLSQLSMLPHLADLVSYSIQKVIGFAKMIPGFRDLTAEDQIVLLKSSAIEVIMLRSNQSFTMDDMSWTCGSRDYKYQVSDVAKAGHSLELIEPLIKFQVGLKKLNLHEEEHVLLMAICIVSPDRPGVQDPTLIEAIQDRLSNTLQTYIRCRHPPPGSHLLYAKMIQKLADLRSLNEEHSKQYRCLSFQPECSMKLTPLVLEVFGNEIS
Description: Displacement of [3H]1-alpha,25-(OH)2D3 from VDR in pig intestinal mucosa at EC50 relative to 1-alpha,25-(OH)2D3. It is filed as tissue-based. The procedure, abridged:
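Binding to vitamin D receptor (VDR), […]. Values are mean ± SD, n = 3.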

Data set [3] has as its system Mus musculus. Description: Toxicity in NMRI mouse assessed as induction of calcemic effect at 20 ug/kg, ip daily for 7 consecutive days measured after day 7 by colorimetric assay. The data set is classed as organism-based. Conditions: in vivo, 0.02 mg/kg. The procedure, abridged:
(§2)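 Mice received a daily injection of compound. The calcemic effect was read as the percent increase in serum calcium levels.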

The test system of data set [4] is Mus musculus. Description: Toxicity in NMRI mouse assessed as induction of calcemic effect at 40 ug/kg, ip daily for 7 consecutive days measured after day 7 by colorimetric assay. The data set is classed as organism-based. The conditions noted are these: in vivo, 0.04 mg/kg. The essentials:
as §2

The target of data set [5] is T1, Vitamin D3 receptor (Sus scrofa). Description: Ratio of 1-alpha,25-(OH)2D3 to compound affinity for binding to VDR in pig intestinal mucosa.
In data set [6] the test system is Mus musculus. Description: Toxicity in NMRI mouse assessed as increase in serum calcium level at 0.1 ug/kg, ip daily for 7 consecutive days measured after day 7 by colorimetric assay. The data set is classed as organism-based. Conditions: in vivo, 0.0001 mg/kg. The essentials:
as §2

The nature of data set [7]: Toxicity in ip dosed NMRI mouse assessed as maximum tolerable dose inducing minimal increase in serum calcium level administered daily for 7 consecutive days measured after day 7 by colorimetric assay. The data set is classed as organism-based. The conditions noted are these: in vivo.
For data set [8], the system named is Mus musculus. Description: Toxicity in NMRI mouse assessed as increase in serum calcium level at 100 ug/kg, ip daily for 7 consecutive days measured after day 7 by colorimetric assay. The data set is classed as organism-based. The conditions noted are these: in vivo, 0.1 mg/kg. The essentials: as §2
The test system of data set [9] is MCF7. Description: Antiproliferative activity against human MCF7 cells at 1 uM after 72 hrs by [3H]thymidine incorporation assay. It is filed as functional. The essentials:
as §1

Data set [10] deals with Mus musculus. Description: Toxicity in NMRI mouse assessed as induction of calcemic effect at 100 ug/kg, ip daily for 7 consecutive days measured after day 7 by colorimetric assay. The conditions noted are these: in vivo, 0.1 mg/kg. It is filed as organism-based. The essentials: as §2
Data set [11] concerns MCF7. Description: Ratio of 1-alpha,25-(OH)2D3 to compound antiproliferative activity against human MCF7 cells at EC50 after 72 hrs by [3H]thymidine incorporation assay. The data set is classed as functional.

In the data set on MCF7 [1], `C[C@H](CCCC(C)(C)O)[C@H]1CC[C@H]2/C(=C/C=C3C[C@@H](O)C(O)[C@H](O)C3)CCC[C@]12C` (stereo not given in full) [listing 1 of 2 here] gave an Activity of 5%.
For the molecule `C[C@H](CCCC(C)(C)O)[C@H]1CC[C@H]2/C(=C/C=C3\C[C@@H](O)[C@@H]4O[C@@H]4C3)CCC[C@]12C`, the Activity in data set [2] was 25%; in the data set with MCF7 [1], 16%; in the data set on Mus musculus [3] it was “Non-toxic”.
With `C[C@H](CCCC(C)(C)O)[C@H]1CC[C@H]2/C(=C/C=C3/C[C@@H](O)[C@H](O)[C@@H](O)C3)CCC[C@]12C`, the Activity in [2] came to 0.4%; with MCF7 [1], 5%.
Regarding `C[C@H](CCCC(C)(C)O)[C@H]1CC[C@H]2/C(=C/C=C3/C[C@@H](O)[C@@H]4O[C@@H]4C3)CCC[C@]12C`, the Activity in data set [2] was 0.4%; in the data set on MCF7 [1] it was 1%; in the data set on Mus musculus [4], “Non-toxic”.
On to `C[C@H](CCCC(C)(C)O)[C@H]1CC[C@H]2/C(=C/C=C3C[C@@H](O)C(O)[C@H](O)C3)CCC[C@]12C` (stereo not given in full) [listing 2 of 2 here], for which, in [2], the Activity was 20% and 10%. For the same molecule, in [5], the Ratio is 5 and 10.
A word on the MTD: it is the largest dose that counted as tolerated. Turning to `C=C1/C(=C\C=C2/CCC[C@]3(C)[C@@H]([C@H](C)CCCC(C)(C)O)CC[C@@H]23)C[C@@H](O)C[C@@H]1O` [CALCITRIOL], the Activity in the data set on Mus musculus [6] turned out to be 27%. In data set [7], the maximum tolerated dose (MTD) at 7 days was determined as 0.0001 mg/kg/day.
Turning to `C[C@H](CCCC(C)(C)O)[C@H]1CC[C@H]2/C(=C/C=C3\C[C@@H](O)[C@H](O)[C@@H](O)C3)CCC[C@]12C`, the Activity (in [2]; in the data set on MCF7 [1]) was 5% each time.
Turning to `[H][C@@]12CC[C@]([H])([C@H](C)CCCC(C)(C)O)[C@@]1(C)CCC/C2=C\C=C1\C[C@@H](O)[C@H](O)[C@H](O)C1` (stereo not given in full), the Activity is reported as 13% in the data set with Mus musculus [8], 20% with MCF7 [1], 60% with MCF7 [9] and “Non-toxic” with Mus musculus [10]. Besides, the Ratio in the data set with MCF7 [11] was determined as 5.
